Reference: article PMC3902791 (Molecular imaging and biology : MIB : the official …, 2012)
Entries after “also recorded” stand apart in the source; their conditions may differ.

How the values were obtained:
[1] = test system: rhesus macaques; assay: ECG monitoring for acute toxicity during PET imaging; assay type: in vivo
Procedure, shortened: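 Animals were anaesthetised (atropine 0.04 mg/kg i.m.; telazole or ketamine i.m.; isoflurane 1.0–3.0% in oxygen), intubated, mechanically ventilated and kept at 37±0.8°C. ECG, blood pressure, pulse oximetry and respiration rate were monitored throughout the imaging study after i.v. radiotracer.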

[2] = assay type: in vivo, rhesus macaques
Procedure, shortened: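 Six rhesus macaques (3 female, 3 male), fasted overnight, under isoflurane anaesthesia, received test compound i.v. at 165.4 ± 28.5 MBq (21.8±5.9 MBq/kg) in 5 mL over 2 min. Venous samples (0.5 mL) were taken from the second saphenous cannula at 10, 20, 40, 60, 90 s and 2–180 min. Radioactivity in whole blood and plasma was gamma-counted and expressed as %ID/mL.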

[3] = Dynamic and whole-body PET imaging of pharmacokinetics and biodistribution; assay type: in vivo, rhesus macaques
Procedure, shortened: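 ECAT HR+ scanner; 10-min transmission scan, then i.v. radiotracer (165.4 ± 28.5 MBq). Lower thorax to upper abdomen was imaged dynamically for 0–30 min in 2D mode, 29 frames (20×15 s, 5×1 min, 4×5 min). Three whole-body static scans followed at 40, 100 and 170 min (3-min transmission, 5-min emission, 4–5 beds). OSEM reconstruction with attenuation, scatter, random and dead-time correction. 3D VOIs gave organ %ID/g time–activity curves.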

[4] = Radio-HPLC analysis of radiolabeled metabolites in blood plasma and urine; assay type: in vivo, rhesus macaques
Procedure, shortened: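 Plasma was ultrafiltered, then run on radio-HPLC (Supelcogel C-610H column, 20 mM phosphoric acid, 0.5 mL/min, UV plus radioactivity detection). Peaks were identified with cold fluorocitrate and fluoride standards, and fractions were taken from peak areas. Urine was collected by Foley catheter, which was clamped until after the second whole-body scan. It was collected at 120–150 min, gamma-counted and analysed by the same HPLC.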

[5] = Humanized time-integrated activity coefficients; assay type: in vivo, rhesus macaques
Procedure, shortened: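 Six rhesus macaques (3 female, 3 male) received the radiolabelled test compound intravenously, followed by whole-body PET/CT. Organ activity came from 3D VOIs drawn on PET images. Time–activity curves were fitted mono-exponentially, or by a linear fit of log activity for one animal with two scans. Coefficients were scaled by human/macaque whole-body-normalised organ mass ratios, using CT-derived macaque organ masses and the OLINDA/EXM 73.7-kg adult male model.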

O=C(O)C[18F] [^18F-FACE, ^18F-fluoroacetate]
changes in ECG (cardiac rhythm, electrical activity) ([1]; administration to 180 min post-injection): None of the animals injected with ^18F-FACE demonstrated any significant changes in cardiac rhythm or electrical activity patterns; also recorded: no significant changes to the ECG
ECG PR ([1]; time 1 min): 0.11 ± 0.01 s
ECG QRS ([1]; time 1 min): 0.05 ± 0.01 s
ECG QT ([1]; time 1 min): 0.35 ± 0.04 s
ECG ST ([1]; time 1 min): 0.80 ± 0.45 s
ECG p ([1]; time 1 min): 0.04 ± 0.01 s
Heart rate ([1]; time 1 min): 88±8 per minute
ECG PR ([1]; time 2 min): 0.11 ± 0.01 s
ECG QRS ([1]; time 2 min): 0.04 ± 0.00 s
ECG QT ([1]; time 2 min): 0.34 ± 0.05 s
ECG ST ([1]; time 2 min): 1.00 ± 0.50 s
ECG p ([1]; time 2 min): 0.04 ± 0.00 s
Heart rate ([1]; time 2 min): 88±8 per minute
ECG PR ([1]; time 5 min): 0.11 ± 0.02 s
ECG QRS ([1]; time 5 min): 0.04 ± 0.01 s
ECG QT ([1]; time 5 min): 0.35 ± 0.04 s
ECG ST ([1]; time 5 min): 0.95 ± 0.51 s
ECG p ([1]; time 5 min): 0.04 ± 0.01 s
Heart rate ([1]; time 5 min): 88±7 per minute
ECG PR ([1]; time 16 min): 0.10 ± 0.01 s
ECG QRS ([1]; time 16 min): 0.04 ± 0.00 s
ECG QT ([1]; time 16 min): 0.34 ± 0.04 s
ECG ST ([1]; time 16 min): 0.80 ± 0.41 s
ECG p ([1]; time 16 min): 0.05 ± 0.01 s
Heart rate ([1]; time 16 min): 87±6 per minute
ECG PR ([1]; time 32 min): 0.11 ± 0.01 s
ECG QRS ([1]; time 32 min): 0.04 ± 0.00 s
ECG QT ([1]; time 32 min): 0.34 ± 0.03 s
ECG ST ([1]; time 32 min): 0.60 ± 0.38 s
ECG p ([1]; time 32 min): 0.05 ± 0.01 s
Heart rate ([1]; time 32 min): 89±7 per minute
ECG PR ([1]; time 60 min): 0.11 ± 0.01 s
ECG QRS ([1]; time 60 min): 0.04 ± 0.01 s
ECG QT ([1]; time 60 min): 0.34 ± 0.04 s
ECG ST ([1]; time 60 min): 0.70 ± 0.54 s
ECG p ([1]; time 60 min): 0.04 ± 0.00 s
Heart rate ([1]; time 60 min): 89±7 per minute
ECG PR ([1]; time 90 min): 0.11 ± 0.01 s
ECG QRS ([1]; time 90 min): 0.04 ± 0.00 s
ECG QT ([1]; time 90 min): 0.34 ± 0.03 s
ECG ST ([1]; time 90 min): 0.70 ± 0.54 s
ECG p ([1]; time 90 min): 0.04 ± 0.01 s
Heart rate ([1]; time 90 min): 87±5 per minute
ECG PR ([1]; time 120 min): 0.11 ± 0.01 s
ECG QRS ([1]; time 120 min): 0.05 ± 0.01 s
ECG QT ([1]; time 120 min): 0.33 ± 0.03 s
ECG ST ([1]; time 120 min): 0.60 ± 0.38 s
ECG p ([1]; time 120 min): 0.04 ± 0.01 s
Heart rate ([1]; time 120 min): 88±3 per minute
ECG PR ([1]; time 180 min): 0.10 ± 0.01 s
ECG QRS ([1]; time 180 min): 0.04 ± 0.00 s
ECG QT ([1]; time 180 min): 0.34 ± 0.03 s
ECG ST ([1]; time 180 min): 0.85 ± 0.63 s
ECG p ([1]; time 180 min): 0.04 ± 0.01 s
Heart rate ([1]; time 180 min): 93±8 per minute
blood clearance half-time, fast phase ([2]; i.v., bi-exponential, fast phase between 3 and 18 min): 4 min
blood clearance half-time, slow phase ([2]; i.v., bi-exponential, slow phase until 180 min): 250 min
partition of radioactivity in the blood: plasma ([2]; stable throughout the study): 70%
partition of radioactivity in the blood: red blood cells ([2]; stable throughout the study): 30%
accumulation in the myocardium ([3]; PET): Some accumulation
accumulation or retention in the brain ([3]; PET): No significant accumulation or retention
uptake of radioactivity (free ^18F-fluoride) in bones / skeletal structures ([3]; PET, over 2 to 3 h post-injection): insignificant; also recorded: limited
radioactivity concentration in liver ([3]; at 5 min): 0.040 % ID/g
level of radioactivity in the blood ([3]; within 5 min after i.v. injection): 0.040±0.02 % ID/g
^18F-fluorocitrate anabolite ([4]; 3-h study): not detectable
fraction of total radioactivity in urine as ^18F-FACE ([4]; urine collected at 120–150 min): 72.4%
fraction of total radioactivity in urine as ^18F-fluoride ([4]; urine collected at 120–150 min): 27.6%
Humanized residence time, Gall bladder ([5]; All, Mean±SD): 0.011 ± 0.005 h
Humanized residence time, Heart ([5]; All, Mean±SD): 0.034 ± 0.017 h
Humanized residence time, Intestines ([5]; All, Mean±SD): 0.319 ± 0.134 h
Humanized residence time, Kidneys ([5]; All, Mean±SD): 0.044 ± 0.013 h
Humanized residence time, Liver ([5]; All, Mean±SD): 0.209 ± 0.171 h
Humanized residence time, Remainder of body ([5]; All, Mean±SD): 1.751 ± 0.363 h
Humanized residence time, Gall bladder ([5]; Female, Mean±SD): 0.016 ± 0.002 h
Humanized residence time, Heart ([5]; Female, Mean±SD): 0.024 ± 0.013 h
Humanized residence time, Kidneys ([5]; Female, Mean±SD): 0.041 ± 0.016 h
Humanized residence time, Liver ([5]; Female, Mean±SD): 0.132 ± 0.082 h
Humanized residence time, Remainder of body ([5]; Female, Mean±SD): 1.724 ± 0.549 h
Humanized residence time, Gall bladder ([5]; Male, Mean±SD): 0.007 ± 0.002 h
Humanized residence time, Heart ([5]; Male, Mean±SD): 0.043 ± 0.016 h
Humanized residence time, Intestines ([5]; Male, Mean±SD): 0.400 ± 0.154 h
Humanized residence time, Kidneys ([5]; Male, Mean±SD): 0.047 ± 0.012 h
Humanized residence time, Liver ([5]; Male, Mean±SD): 0.287 ± 0.220 h
Humanized residence time, Remainder of body ([5]; Male, Mean±SD): 1.778 ± 0.159 h
Humanized residence time, Gall bladder ([5]; animal 1, male): 0.006 h
Humanized residence time, Heart ([5]; animal 1, male): 0.048 h
Humanized residence time, Kidneys ([5]; animal 1, male): 0.061 h
Humanized residence time, Liver ([5]; animal 1, male): 0.505 h
Humanized residence time, Remainder of body ([5]; animal 1, male): 1.706 h
Humanized residence time, Intestines ([5]; animal 1, male, assigned in thirds to small, upper large, lower large intestine): 0.235 h
Humanized residence time, Gall bladder ([5]; animal 2, male): 0.009 h
Humanized residence time, Heart ([5]; animal 2, male): 0.057 h
Humanized residence time, Intestines ([5]; animal 2, male): 0.426 h
Humanized residence time, Kidneys ([5]; animal 2, male): 0.038 h
Humanized residence time, Liver ([5]; animal 2, male): 0.290 h
Humanized residence time, Remainder of body ([5]; animal 2, male): 1.668 h
Humanized residence time, Heart ([5]; animal 3, male): 0.025 h
Humanized residence time, Intestines ([5]; animal 3, male): 0.540 h
Humanized residence time, Kidneys ([5]; animal 3, male): 0.043 h
Humanized residence time, Liver ([5]; animal 3, male): 0.065 h
Humanized residence time, Remainder of body ([5]; animal 3, male): 1.960 h
Humanized residence time, Gall bladder ([5]; animal 4, female): 0.017 h
Humanized residence time, Heart ([5]; animal 4, female): 0.039 h
Humanized residence time, Intestines ([5]; animal 4, female): 0.261 h
Humanized residence time, Kidneys ([5]; animal 4, female): 0.032 h
Humanized residence time, Liver ([5]; animal 4, female): 0.226 h
Humanized residence time, Remainder of body ([5]; animal 4, female): 1.138 h
Humanized residence time, Gall bladder ([5]; animal 5, female): 0.014 h
Humanized residence time, Heart ([5]; animal 5, female): 0.016 h
Humanized residence time, Intestines ([5]; animal 5, female): 0.256 h
Humanized residence time, Kidneys ([5]; animal 5, female): 0.059 h
Humanized residence time, Liver ([5]; animal 5, female): 0.078 h
Humanized residence time, Remainder of body ([5]; animal 5, female): 1.804 h
Humanized residence time, Heart ([5]; animal 6, female): 0.017 h
Humanized residence time, Intestines ([5]; animal 6, female): 0.196 h
Humanized residence time, Kidneys ([5]; animal 6, female): 0.030 h
Humanized residence time, Liver ([5]; animal 6, female): 0.093 h
Humanized residence time, Remainder of body ([5]; animal 6, female): 2.228 h
